{"source": "ChEMBL document CHEMBL1250501", "about": "“Anti-tubercular agents. Part 5: synthesis and biological evaluation of benzothiadiazine 1,1-dioxide based congeners” (Eur J Med Chem, 2010)", "key": {"[1]": {"tested_on": "Mycobacterium tuberculosis", "assay": "Antimycobacterial activity against Mycobacterium tuberculosis H37Rv after 3 to 4 weeks by broth microdilution assay", "type": "functional", "method_in_brief": "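MIC by broth microdilution on compounds active in a single-concentration primary screen. Plates incubated 3–4 weeks at 37 °C in a CO₂ incubator. Wells read visually for absence of growth turbidity.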"}, "[2]": {"tested_on": "Mycobacterium tuberculosis", "assay": "Antimycobacterial activity against Mycobacterium tuberculosis H37Rv infected in BALB/c mouse lung assessed as reduction of bacterial load at 10 mg/kg, po administered 1 week after infection measured after 4 weeks", "type": "functional", "method_in_brief": "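Female BALB/c mice, 6 weeks old, 20–22 g, acclimatised one week. Infected intranasally with about 1.5 × 10⁶ CFU of H37Rv grown 10 days in 7H9/ADC. Treatment began 1 week post-infection, given orally in 50% PEG in water, for 4 weeks. Lungs and spleens homogenised in saline with 0.05% Tween 80. Duplicate 10-fold dilutions plated on 7H10/OADC, 37 °C, 5% CO₂, 4–6 weeks. Result expressed as log₁₀ CFU per organ versus untreated controls.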"}}}
{"compound": "CO[C@H]1/C=C/O[C@@]2(C)Oc3c(C)c(O)c4c(O)c(c(/C=N/N5CCN(C)CC5)c(O)c4c3C2=O)NC(=O)/C(C)=C\\C=C\\[C@H](C)[C@H](O)[C@@H](C)[C@@H](O)[C@@H](C)[C@H](OC(C)=O)[C@@H]1C", "note": "[RIFAMPIN]", "values": [{"measurement": "MIC", "setting": "[1]", "result": 0.25, "unit": "µg/mL"}, {"measurement": "log10cfu", "setting": "[2]", "result": 3.8}]}
